From ChEMBL document CHEMBL4422637, “Identification of dual role of piperazine-linked phenyl cyclopropyl methanone as positive allosteric modulator of 5-HT2C and negative allosteric modulator of 5-HT2B receptors” (Eur J Med Chem, 2019)
Active and inactive are the calls of the source. The calls are words filed in the database; no cut-off is given here.

Key:
[1] = target: T1, 5-hydroxytryptamine receptor 2C (Homo sapiens) (UniProt P28335); assay: Agonist activity at 5HT2C receptor (unknown origin) expressed in HEK293 cells co-expressing NFAT-RE at 10 uM after 6 to 12 hrs by Bright-Glo luciferase reporter gene assay; type: cell-based
T1 sequence (whole entry): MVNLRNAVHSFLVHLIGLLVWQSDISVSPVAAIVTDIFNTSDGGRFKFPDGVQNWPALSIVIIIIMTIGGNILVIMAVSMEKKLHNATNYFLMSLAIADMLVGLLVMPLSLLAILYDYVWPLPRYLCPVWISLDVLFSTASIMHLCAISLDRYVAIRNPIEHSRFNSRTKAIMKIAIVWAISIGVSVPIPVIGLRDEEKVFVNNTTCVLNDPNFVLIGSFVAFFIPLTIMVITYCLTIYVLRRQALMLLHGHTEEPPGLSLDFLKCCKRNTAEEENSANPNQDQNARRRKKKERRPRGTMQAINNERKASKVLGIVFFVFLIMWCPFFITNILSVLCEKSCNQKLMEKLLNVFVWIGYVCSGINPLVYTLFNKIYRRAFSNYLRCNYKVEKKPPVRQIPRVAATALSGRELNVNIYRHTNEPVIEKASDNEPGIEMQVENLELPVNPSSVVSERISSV
Procedure, shortened: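 Primary screen at 5-HT2C in transiently co-transfected HEK293T (receptor plus NFAT-RE luciferase plasmids, 50,000 cells/well). Compounds tested in triplicate at a final 10 µM in HEPES-buffered HBSS pH 7.4 and incubated 6-12 h. Luminescence read within 5 min of Bright-Glo (1 mg/ml final). Signal normalized to the 5-HT maximal response.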

[2] = target: T1, 5-hydroxytryptamine receptor 2C (Homo sapiens); assay: Positive allosteric modulation of 5HT2C receptor (unknown origin) expressed in HEK293 cells co-expressing NFAT-RE assessed as increase in serotonin-induced reponse at 10 uM after 6 to 12 hrs by Bright-Glo luciferase reporter gene assay relative to serotonin; type: cell-based
Procedure, shortened: (§1)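 Transiently co-transfected HEK293T cells expressing 5-HT2A, 5-HT2B or 5-HT2C with NFAT-RE luciferase, 50,000 cells/well. Test compound added first at 10 µM, 1 µM or 100 nM, in triplicate. A 5-HT concentration-response (10 µM to 0.01 nM) followed, then 6-12 h incubation. Bright-Glo luminescence was fitted by non-linear regression, with Emax normalized to 5-HT alone (100%). n=3-4.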

Rattus norvegicus = assay: Induction of anorexia in Sprague-Dawley rat assessed as suppression of food intake at 2 pmol, icv measured after 3 to 6 hrs; type: functional, organism-based
Procedure, shortened: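 Adult SD rats (150-200 g) on a 12 h light/dark cycle at 22 °C, cannulated in the right ventricle. Rats were fasted 4 h with free access to water, then dosed i.c.v. with 2 pmol/rat (2 µL) in aCSF vehicle; lorcaserin 2 pmol/rat served as positive control. Weighed pellets were given 10 min later, and remaining food plus spillage was weighed at 3, 6 and 24 h; n=4.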

[3] = target: T2, 5-hydroxytryptamine receptor 2A (Homo sapiens, UniProt P28223); assay: Agonist activity at 5HT2A receptor (unknown origin) expressed in HEK293 cells co-expressing NFAT-RE after 6 to 12 hrs by Bright-Glo luciferase reporter gene assay; type: cell-based
T2 sequence (P28223 whole entry): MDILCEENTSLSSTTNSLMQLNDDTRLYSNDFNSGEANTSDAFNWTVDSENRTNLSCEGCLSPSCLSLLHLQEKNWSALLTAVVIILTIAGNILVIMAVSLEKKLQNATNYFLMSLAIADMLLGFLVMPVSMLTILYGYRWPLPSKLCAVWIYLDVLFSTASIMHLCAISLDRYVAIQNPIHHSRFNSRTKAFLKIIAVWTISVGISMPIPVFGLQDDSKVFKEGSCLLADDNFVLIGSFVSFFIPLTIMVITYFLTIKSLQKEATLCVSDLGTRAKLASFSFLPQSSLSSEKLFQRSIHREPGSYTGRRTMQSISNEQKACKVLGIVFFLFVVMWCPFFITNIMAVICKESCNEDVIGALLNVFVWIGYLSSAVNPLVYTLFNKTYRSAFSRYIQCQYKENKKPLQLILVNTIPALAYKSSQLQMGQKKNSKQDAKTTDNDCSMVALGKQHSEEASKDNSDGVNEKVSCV
Procedure, shortened: (§2)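 HEK293T cells transiently co-transfected (PEI) with 0.1 µg/well receptor plasmid (5-HT2A, 5-HT2B or 5-HT2C) plus 0.1 µg/well NFAT-RE luciferase reporter, plated 50,000 cells/well 24 h before treatment. Compounds tested in triplicate from 10 µM down to 0.01 nM in HBSS/20 mM HEPES pH 7.4, incubated 6-12 h. Luminescence read within 5 min of Bright-Glo (1 mg/ml final). RLU fitted by non-linear regression; 5-HT Emax set to 100%.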

5HT2A receptor = 5HT2A receptor (Homo sapiens, UniProt P28223); assay: Positive allosteric modulation of 5HT2A receptor (unknown origin) expressed in HEK293 cells co-expressing NFAT-RE assessed as increase in serotonin-induced reponse at 1 uM after 6 to 12 hrs by Bright-Glo luciferase reporter gene assay relative to serotonin; type: cell-based; settings: HEK293 cells expressing 5HT2A receptor and NFAT-RE reporter; procedure, shortened: as §1
Sequence of 5HT2A receptor (P28223 whole entry): as above

[4] = target: T3, 5-hydroxytryptamine receptor 2B (Homo sapiens, UniProt P41595); assay: Positive allosteric modulation of 5HT2B receptor (unknown origin) expressed in HEK293 cells co-expressing NFAT-RE assessed as increase in serotonin-induced reponse after 6 to 12 hrs by Bright-Glo luciferase reporter gene assay; type: cell-based; procedure, shortened: as §1
T3 sequence (P41595 whole entry): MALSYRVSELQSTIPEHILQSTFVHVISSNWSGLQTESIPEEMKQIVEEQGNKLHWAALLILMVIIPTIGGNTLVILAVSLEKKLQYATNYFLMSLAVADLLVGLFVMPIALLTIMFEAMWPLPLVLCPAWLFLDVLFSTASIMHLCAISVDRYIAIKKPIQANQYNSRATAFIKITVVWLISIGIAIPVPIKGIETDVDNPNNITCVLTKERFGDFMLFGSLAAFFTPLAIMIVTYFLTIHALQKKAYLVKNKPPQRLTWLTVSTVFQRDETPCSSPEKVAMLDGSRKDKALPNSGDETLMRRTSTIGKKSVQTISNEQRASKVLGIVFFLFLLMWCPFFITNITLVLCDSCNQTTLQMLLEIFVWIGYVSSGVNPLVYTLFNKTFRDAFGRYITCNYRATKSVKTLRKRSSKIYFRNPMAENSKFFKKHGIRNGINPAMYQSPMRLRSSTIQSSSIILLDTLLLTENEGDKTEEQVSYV

[5] = target: T3, 5-hydroxytryptamine receptor 2B; assay: Agonist activity at 5HT2B receptor (unknown origin) expressed in HEK293 cells co-expressing NFAT-RE after 6 to 12 hrs by Bright-Glo luciferase reporter gene assay; type: cell-based; procedure, shortened: as §2
[6] = target: T4, 5-hydroxytryptamine receptor 2C (Homo sapiens, UniProt P28335); assay: Positive allosteric modulation of 5HT2C receptor (unknown origin) expressed in HEK293 cells co-expressing NFAT-RE assessed as increase in serotonin-induced reponse after 6 to 12 hrs by Bright-Glo luciferase reporter gene assay; type: cell-based; procedure, shortened: as §1
T4 sequence (P28335 whole entry): T1 sequence (whole entry)

5HT2B receptor = 5HT2B receptor (Homo sapiens, UniProt P41595); assay: Positive allosteric modulation of 5HT2B receptor (unknown origin) expressed in HEK293 cells co-expressing NFAT-RE assessed as increase in serotonin-induced reponse at 1 uM after 6 to 12 hrs by Bright-Glo luciferase reporter gene assay relative to serotonin; type: cell-based; settings: HEK293 cells expressing 5HT2B receptor and NFAT-RE reporter; procedure, shortened: as §1
Sequence of 5HT2B receptor (P41595 whole entry): as above

[7] = target: T1, 5-hydroxytryptamine receptor 2C (Homo sapiens); assay: Agonist activity at 5HT2C receptor (unknown origin) expressed in HEK293 cells co-expressing NFAT-RE after 6 to 12 hrs by Bright-Glo luciferase reporter gene assay; type: cell-based; procedure, shortened: as §2
[8] = target: T1, 5-hydroxytryptamine receptor 2C (Homo sapiens); assay: Positive allosteric modulation of 5HT2C receptor (unknown origin) expressed in HEK293 cells co-expressing NFAT-RE assessed as increase in serotonin-induced reponse at 1 uM after 6 to 12 hrs by Bright-Glo luciferase reporter gene assay relative to serotonin; type: cell-based; procedure, shortened: as §1
[9] = target: T3, 5-hydroxytryptamine receptor 2B; assay: Positive allosteric modulation of 5HT2B receptor (unknown origin) expressed in HEK293 cells co-expressing NFAT-RE assessed as increase in serotonin-induced reponse at 10 uM after 6 to 12 hrs by Bright-Glo luciferase reporter gene assay; type: cell-based; settings: hek293, 10 µM; procedure, shortened: as §1
[10] = target: T2, 5-hydroxytryptamine receptor 2A; assay: Positive allosteric modulation of 5HT2A receptor (unknown origin) expressed in HEK293 cells co-expressing NFAT-RE assessed as increase in serotonin-induced reponse after 6 to 12 hrs by Bright-Glo luciferase reporter gene assay; type: cell-based; procedure, shortened: as §1

SMILES | Activity [1] | Activity [2] | other results
COc1cc(C(=O)OCc2cn(C(c3ccc(OCc4ccccc4)cc3)C3CC3)nn2)cc(OC)c1OC (stereo unspecified) | inactive |  | 
O=C(c1ccc(NCCCn2ccnc2)cc1)C1CC1 |  | inactive | 
O=S(=O)(NCc1cn(C(c2ccc(OCc3ccccc3)cc2)C2CC2)nn1)c1ccc(F)cc1 (stereo unspecified) | inactive |  | 
OC(c1ccc(-n2cnc3c(NCc4ccccc4)ncnc32)cc1)C1CC1 (stereo unspecified) | inactive | inactive | 
Nc1cccc2ncn(-c3ccc(C(=O)C4CC4)cc3)c12 | inactive | inactive | 
CCOc1ccc2nc(Nc3ccc(C(=O)C4CC4)cc3)sc2c1 | inactive | inactive | 
Nc1ncnc2c1ncn2-c1ccc(C(=O)C2CC2)cc1 | inactive | inactive | 
OC(c1ccc(-n2cnc3ccccc32)cc1)C1CC1 (stereo unspecified) | inactive | inactive | 
Cc1ccc(S(=O)(=O)NCc2cn(C(c3ccc(OCc4ccccc4)cc3)C3CC3)nn2)cc1 (stereo unspecified) | inactive |  | 
Cc1nc2ccccc2n1-c1ccc(C(=O)C2CC2)cc1 | inactive | inactive | 
O=C(c1ccc(OCc2ccccc2)cc1)C1CC1 | inactive |  | 
O=C(c1ccc(Nc2nc3ccc(F)cc3s2)cc1)C1CC1 | inactive | inactive | 
O=C(c1ccc(Nc2nc3ccccc3[nH]2)cc1)C1CC1 | inactive | inactive | 
O=C(c1ccc(Nc2nc3ccccc3s2)cc1)C1CC1 | inactive | inactive | 
Cc1cccc2sc(Nc3ccc(C(=O)C4CC4)cc3)nc12 | inactive | inactive | 
C[C@H]1CNCCc2ccc(Cl)cc21 |  |  | Activity (Rattus norvegicus): Active
O=C(c1ccc(NCCN2CCN(c3ccc(C(=O)C4CC4)cc3)CC2)cc1)C1CC1 | inactive |  | 

SMILES | Activity [1] | Activity [2] | other results
OC(c1ccc(-n2ccnc2)cc1)C1CC1 (stereo unspecified) | inactive | inactive | 
O=C(c1ccc(-n2cnc([N+](=O)[O-])c2)cc1)C1CC1 | inactive | Active | Activity [3]: Not Active; Emax at 1 µM (5HT2A receptor): 100%; EC50 [4]: 1.26 nM; Activity [5]: Not Active; EC50 [6]: 4.17 nM; Emax at 1 µM (5HT2B receptor): 123%; Activity [7]: inactive; Emax [8]: 140%; Activity [9]: Active; EC50 [10]: 45.7 nM
O=[N+]([O-])c1cn(-c2ccc(C(O)C3CC3)cc2)cn1 (stereo unspecified) | inactive | inactive | 
O=C(c1ccc(N2CCN(C(c3ccccc3)c3ccccc3)CC2)cc1)C1CC1 | inactive | inactive | 
CCCCCc1cn(C(c2ccc(OCc3ccccc3)cc2)C2CC2)nn1 (stereo unspecified) | inactive |  | 
C=CCN1CCN(c2ccc(C(=O)C3CC3)cc2)CC1 | inactive | inactive | 
OCc1cn(C(c2ccc(OCc3ccccc3)cc2)C2CC2)nn1 (stereo unspecified) | inactive |  | 
Cc1nc2ccccc2n1-c1ccc(C(O)C2CC2)cc1 (stereo unspecified) | inactive | inactive | 
OCCCCc1cn(C(c2ccc(OCc3ccccc3)cc2)C2CC2)nn1 (stereo unspecified) | inactive |  | 
O=C(c1ccc(-n2cnc3c(NCc4ccccc4)ncnc32)cc1)C1CC1 | inactive | inactive | 
c1ccc(COc2ccc(C(C3CC3)n3cc(-c4ccccc4)nn3)cc2)cc1 (stereo unspecified) | inactive |  | 
O=C(c1ccc(-n2nnc3ccccc32)cc1)C1CC1 | inactive | inactive | 
Nc1ncnc2c1ncn2-c1ccc(C(O)C2CC2)cc1 (stereo unspecified) | inactive | inactive | 
O=C(c1ccc(N2CCN(Cc3ccc4c(c3)OCO4)CC2)cc1)C1CC1 | inactive | inactive | 
O=C(c1ccc(-n2ccnc2)cc1)C1CC1 | inactive | Active | Activity [3]: Not Active; Emax at 1 µM (5HT2A receptor): 96%; EC50 [4]: 1.26 nM; Activity [5]: Not Active; EC50 [6]: 4.27 nM; Emax at 1 µM (5HT2B receptor): 119%; Activity [7]: inactive; Emax [8]: 143%; Activity [9]: Active; EC50 [10]: 50.1 nM
O=C(c1ccc(-n2cnc3ccccc32)cc1)C1CC1 | inactive | inactive | 
CC1(C)O[C@@H]2O[C@H]([C@H]3COC(C)(C)O3)[C@@H](OCc3cn(C(c4ccc(OCc5ccccc5)cc4)C4CC4)nn3)[C@H]2O1 (stereo partly specified) | inactive |  | 
